Assay results from ChEMBL document CHEMBL4340558, “Synthesis, biological evaluation, and molecular docking study of sulfonate derivatives as nucleotide pyrophosphatase/phosphodiesterase (NPP) inhibitors” (Bioorg Med Chem, 2019).

What was measured:
[1] = target: T1, Ectonucleotide pyrophosphatase/phosphodiesterase family member 1 (Homo sapiens, UniProt P22413); assay: Inhibition of human NPP1 expressed in African green monkey COS7 cell membranes pre-incubated for 10 mins before pNP-TMP substrate addition and further incubated for 15 mins by colorimetric method
T1 sequence (P22413 whole entry): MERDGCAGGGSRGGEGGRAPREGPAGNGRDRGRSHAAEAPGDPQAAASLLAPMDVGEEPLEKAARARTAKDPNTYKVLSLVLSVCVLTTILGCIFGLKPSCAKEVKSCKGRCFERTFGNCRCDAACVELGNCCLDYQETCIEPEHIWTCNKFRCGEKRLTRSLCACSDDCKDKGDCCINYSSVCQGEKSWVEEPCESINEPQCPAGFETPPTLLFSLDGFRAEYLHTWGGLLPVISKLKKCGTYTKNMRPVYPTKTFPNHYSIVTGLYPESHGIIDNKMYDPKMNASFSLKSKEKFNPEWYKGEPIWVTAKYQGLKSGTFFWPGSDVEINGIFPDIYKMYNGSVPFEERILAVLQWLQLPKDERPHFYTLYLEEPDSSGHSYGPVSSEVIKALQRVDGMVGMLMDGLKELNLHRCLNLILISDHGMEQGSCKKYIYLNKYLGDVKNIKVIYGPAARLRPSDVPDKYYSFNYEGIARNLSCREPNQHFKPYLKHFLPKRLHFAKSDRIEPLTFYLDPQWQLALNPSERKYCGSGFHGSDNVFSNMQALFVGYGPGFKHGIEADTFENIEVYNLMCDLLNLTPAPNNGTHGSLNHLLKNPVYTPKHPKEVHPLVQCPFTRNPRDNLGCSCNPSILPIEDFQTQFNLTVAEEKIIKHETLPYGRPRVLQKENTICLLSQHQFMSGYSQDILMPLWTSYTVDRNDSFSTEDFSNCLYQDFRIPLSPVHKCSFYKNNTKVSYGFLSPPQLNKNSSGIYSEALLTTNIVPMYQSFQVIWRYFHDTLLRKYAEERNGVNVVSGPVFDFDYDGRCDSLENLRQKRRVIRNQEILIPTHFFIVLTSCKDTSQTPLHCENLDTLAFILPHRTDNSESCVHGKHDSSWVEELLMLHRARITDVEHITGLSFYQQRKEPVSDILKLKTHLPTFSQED

[2] = target: T2, Ectonucleotide pyrophosphatase/phosphodiesterase family member 3 (Homo sapiens, UniProt O14638); assay: Inhibition of human NPP3 expressed in African green monkey COS7 cell membranes pre-incubated for 10 mins before pNP-TMP substrate addition and further incubated for 15 mins by colorimetric method
T2 sequence (O14638 whole entry): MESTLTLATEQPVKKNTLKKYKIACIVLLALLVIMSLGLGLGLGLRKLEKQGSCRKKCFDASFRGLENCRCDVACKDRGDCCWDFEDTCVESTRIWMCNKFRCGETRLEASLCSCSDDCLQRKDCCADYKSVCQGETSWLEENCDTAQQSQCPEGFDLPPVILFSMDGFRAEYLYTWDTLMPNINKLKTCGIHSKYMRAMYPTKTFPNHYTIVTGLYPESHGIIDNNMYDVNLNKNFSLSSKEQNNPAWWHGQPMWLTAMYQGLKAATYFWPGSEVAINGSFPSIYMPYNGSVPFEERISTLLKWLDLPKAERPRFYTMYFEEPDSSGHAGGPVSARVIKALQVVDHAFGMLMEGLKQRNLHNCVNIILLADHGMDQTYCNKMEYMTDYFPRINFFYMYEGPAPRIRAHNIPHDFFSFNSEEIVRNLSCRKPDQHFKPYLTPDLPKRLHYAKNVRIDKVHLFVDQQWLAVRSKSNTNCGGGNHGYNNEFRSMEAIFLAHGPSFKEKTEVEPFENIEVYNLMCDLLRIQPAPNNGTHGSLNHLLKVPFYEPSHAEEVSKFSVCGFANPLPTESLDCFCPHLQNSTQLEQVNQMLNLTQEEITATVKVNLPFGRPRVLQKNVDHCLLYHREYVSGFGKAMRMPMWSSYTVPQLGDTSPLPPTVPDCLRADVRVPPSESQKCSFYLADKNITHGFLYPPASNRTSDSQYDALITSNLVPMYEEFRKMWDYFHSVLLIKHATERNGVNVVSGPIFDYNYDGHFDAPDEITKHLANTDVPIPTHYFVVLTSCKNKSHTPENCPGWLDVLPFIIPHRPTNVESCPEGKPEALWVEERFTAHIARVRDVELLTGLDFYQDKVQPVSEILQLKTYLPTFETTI

Autotaxin [3] = target: T3, Autotaxin (Homo sapiens, UniProt Q13822); assay: Inhibition of human NPP2 expressed in African green monkey COS7 cell membranes pre-incubated for 5 mins before pNP-TMP substrate addition and further incubated for 35 mins by colorimetric method relative to untreated control; design: concentration or dose not given beside the values
Procedure, shortened: (§1)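 Single-point screen at 100 µM test compound, added from a 1 mM stock in 10% DMSO. Buffer was 50 mM Tris-HCl, 5 mM MgCl2, 0.1 mM ZnCl2, pH 9.5, at 37 °C. pNP-TMP substrate was 400 µM for NPP1, 500 µM for NPP2, 600 µM for NPP3. Absorbance at 405 nm was read before and after substrate addition. Percent inhibition was determined in triplicate.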

[4] = target: T4, Ectonucleotide pyrophosphatase/phosphodiesterase family member 1 (Homo sapiens) (UniProt P22413); assay: Inhibition of human NPP1 expressed in African green monkey COS7 cell membranes pre-incubated for 10 mins before pNP-TMP substrate addition and further incubated for 15 mins by colorimetric method relative to untreated control; design: concentration or dose not given beside the values; procedure, shortened: as §1
T4 sequence (whole entry): T1 sequence (P22413 whole entry)

[5] = target: T5, Ectonucleotide pyrophosphatase/phosphodiesterase family member 3 (Homo sapiens) (UniProt O14638); assay: Inhibition of human NPP3 expressed in African green monkey COS7 cell membranes pre-incubated for 10 mins before pNP-TMP substrate addition and further incubated for 15 mins by colorimetric method relative to untreated control; design: concentration or dose not given beside the values; procedure, shortened: as §1
T5 sequence (whole entry): T2 sequence (O14638 whole entry)

Autotaxin [6] = target: T3, Autotaxin; assay: Inhibition of human NPP2 expressed in African green monkey COS7 cell membranes pre-incubated for 5 mins before pNP-TMP substrate addition and further incubated for 35 mins by colorimetric method
Procedure, shortened: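 Colorimetric assay in 50 mM Tris-HCl, 5 mM MgCl2, 0.1 mM ZnCl2, pH 9.5, at 37 °C. Enzyme amounts: NPP1 35 ng, NPP2 338 ng, NPP3 37 ng. Pre-read at 405 nm was taken, then pNP-TMP was added: 400 µM for NPP1, 500 µM for NPP2, 600 µM for NPP3. A second 405 nm read followed. Runs were in triplicate. IC50 came from serial dilutions by non-linear curve fitting.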

[7] = target: T5, Ectonucleotide pyrophosphatase/phosphodiesterase family member 3 (Homo sapiens); assay: Potency index, ratio of IC50 for suramin to IC50 for test compound for inhibition of human NPP3 expressed in African green monkey COS7 cell membranes pre-incubated for 10 mins before pNP-TMP substrate addition and further incubated for 15 mins by colorimetric method

SMILES | IC50 [1] | IC50 [2] | inhibition (Autotaxin [3]) | inhibition [4] | inhibition [5] | IC50 (Autotaxin [6]) | Ratio IC50 [7]
CC(C)(C)c1ccc(S(=O)(=O)Oc2ccc(NC(=O)C3CCCC3)cc2)cc1 | 1650 nM | 2680 nM | 42% |  |  |  | 
CC(C)c1cc(C(C)C)c(S(=O)(=O)Oc2ccc(NC(=O)c3ccc4ccccc4c3)cc2)c(C(C)C)c1 | 3430 nM | 2890 nM | 42% |  |  |  | 
O=C(Nc1ccc(OS(=O)(=O)c2ccc(F)cc2)cc1)c1ccc2ccccc2c1 | 1490 nM | 13500 nM | 33% |  |  |  | 
O=C(Nc1ccc(OS(=O)(=O)c2ccc(C(F)(F)F)cc2)cc1)C1CCCCCC1 | 431 nM | 2580 nM | 34% |  |  |  | 
CC(C)c1cc(C(C)C)c(S(=O)(=O)Oc2ccc(NC(=O)C3CCCCCCC3)cc2)c(C(C)C)c1 |  |  | 46% | 30% | 30% |  | 
CC(C)c1cc(C(C)C)c(S(=O)(=O)Oc2ccc(NC(=O)C3CCCCCC3)cc2)c(C(C)C)c1 |  |  | 23% | 29% | 37% |  | 
Cc1ccc(S(=O)(=O)Oc2ccc(NC(=O)c3ccc(Cl)cc3)cc2)cc1 | 1440 nM | 1620 nM |  |  |  | 7690 nM | 
CC(C)c1cc(C(C)C)c(S(=O)(=O)Oc2ccc(NC(=O)c3ccc(Cl)cc3)cc2)c(C(C)C)c1 | 975 nM | 1200 nM | 24% |  |  |  | 
CC(C)(C)c1ccc(S(=O)(=O)Oc2ccc(NC(=O)C3CCCCC3)cc2)cc1 | 2550 nM | 807 nM | 39% |  |  |  | 
CCS(=O)(=O)Oc1ccc(NC(=O)C2CCCCC2)cc1 | 1630 nM | 369 nM |  |  |  | 1820 nM | 
CC(C)(C)c1ccc(S(=O)(=O)Oc2ccc(NC(=O)C3CCCCCCC3)cc2)cc1 |  |  | 49% | 40% | 46% |  | 
CC(C)(C)c1ccc(S(=O)(=O)Oc2ccc(NC(=O)c3ccc(Cl)cc3)cc2)cc1 | 1800 nM | 1520 nM | 31% |  |  |  | 
O=C(Nc1ccc(OS(=O)(=O)c2ccccc2)cc1)c1ccc(Cl)cc1 | 9610 nM | 2770 nM |  |  |  | > 100000 nM | 
O=C(Nc1ccc(OS(=O)(=O)c2ccc(C(F)(F)F)cc2)cc1)c1ccc(Cl)cc1 | 21600 nM | 3420 nM |  |  |  | 1070 nM | 
Cc1ccc(S(=O)(=O)Oc2ccc(NC(=O)c3ccc4ccccc4c3)cc2)cc1 |  |  |  | 24% | 23% | 7990 nM | 
O=C(Nc1ccc(OS(=O)(=O)c2cccc3cccnc23)cc1)c1ccc2ccccc2c1 |  |  |  | 37% | 42% | 2460 nM | 
CC(C)(C)c1ccc(S(=O)(=O)Oc2ccc(NC(=O)C3CCCCCC3)cc2)cc1 | 1490 nM | 47000 nM |  |  |  | 3910 nM | 
CCCS(=O)(=O)Oc1ccc(NC(=O)C2CCCCC2)cc1 | 3460 nM | 2410 nM |  |  |  | 26200 nM | 
O=C(Nc1ccc(OS(=O)(=O)c2ccc(C(F)(F)F)cc2)cc1)c1ccc2ccccc2c1 | 1120 nM | 5430 nM | 22% |  |  |  | 
O=C(Nc1ccc(OS(=O)(=O)c2ccc(C(F)(F)F)cc2)cc1)C1CCCCCCC1 |  | 214 nM |  | 29% |  | 679 nM | 6
CS(=O)(=O)Oc1ccc(NC(=O)C2CCCCC2)cc1 | 1920 nM | 1350 nM | 33% |  |  |  | 
O=C(Nc1ccc(OS(=O)(=O)c2ccccc2)cc1)c1ccc2ccccc2c1 | 9300 nM | 20500 nM |  |  |  | 28000 nM | 
CC(C)(C)c1ccc(S(=O)(=O)Oc2ccc(NC(=O)c3ccc4ccccc4c3)cc2)cc1 | 2190 nM |  | 38% |  | 49% |  | 
O=C(Nc1ccc(OS(=O)(=O)c2ccc(F)cc2)cc1)c1ccc(Cl)cc1 | 2900 nM |  |  |  | 46% | 19900 nM | 
O=C(Nc1ccc(OS(=O)(=O)c2ccc(C(F)(F)F)cc2)cc1)C1CCCC1 | 1130 nM | 3960 nM |  |  |  | 659 nM | 

The remaining lines, values ahead:

IC50 [1] | IC50 [2] | inhibition (Autotaxin [3]) | inhibition [4] | inhibition [5] | IC50 (Autotaxin [6]) | Ratio IC50 [7] | SMILES
46700 nM | 1720 nM | 38% |  |  |  |  | O=C(Nc1ccc(OS(=O)(=O)c2ccccc2)cc1)C1CCCC1
11800 nM | 1080 nM |  |  |  | 23800 nM |  | O=C(Nc1ccc(OS(=O)(=O)c2ccccc2)cc1)C1CCCCC1
387 nM | 1790 nM |  |  |  | 1600 nM |  | O=C(Nc1ccc(OS(=O)(=O)c2ccc(C(F)(F)F)cc2)cc1)C1CCCCC1
564 nM | 254 nM | 37% |  |  |  |  | O=C(Nc1ccc(OS(=O)(=O)c2ccc(F)cc2)cc1)C1CCCCC1
8140 nM | 856 nM |  |  |  | 13600 nM |  | Cc1ccc(S(=O)(=O)Oc2ccc(NC(=O)C3CCCC3)cc2)cc1
13800 nM | 6600 nM | 28% |  |  |  |  | O=C(Nc1ccc(OS(=O)(=O)c2ccccc2)cc1)C1CCCCCC1
 |  |  | 45% | 47% | 65400 nM |  | O=C(Nc1ccc(OS(=O)(=O)c2ccccc2)cc1)C1CCCCCCC1
 |  | 27% | 43% | 39% |  |  | Cc1ccc(S(=O)(=O)Oc2ccc(NC(=O)C3CCCCC3)cc2)cc1
422 nM | 255 nM | 24% |  |  |  |  | Cc1ccc(S(=O)(=O)Oc2ccc(NC(=O)C3CCCCCC3)cc2)cc1
 |  |  | 43% | 35% | 80300 nM |  | Cc1ccc(S(=O)(=O)Oc2ccc(NC(=O)C3CCCCCCC3)cc2)cc1
 | 2270 nM |  | 39.3% |  | 4940 nM |  | O=C(Nc1ccc(OS(=O)(=O)c2ccc(F)cc2)cc1)C1CCCCCC1
5760 nM | 1010 nM |  |  |  | 1470 nM |  | O=C(Nc1ccc(OS(=O)(=O)c2ccc(F)cc2)cc1)C1CCCC1
